From ChEMBL document CHEMBL4261529, “Rational design and optimization of selenophenes with basic side chains as novel potent selective estrogen receptor modulators (SERMs) for breast cancer therapy” (Medchemcomm, 2017)
Active and inactive are the calls of the source. The rule behind the calls is not given here.

Experiments:
[1] = target: T1, Estrogen receptor (Homo sapiens) (UniProt P03372); test: Binding affinity to human ERalpha LBD expressed in Escherichia coli BL21(DE3) after 2 hrs by fluorescence tracer coumestrol based competitive fluorometric binding assay relative to 17beta-estradiol
T1 sequence (whole entry): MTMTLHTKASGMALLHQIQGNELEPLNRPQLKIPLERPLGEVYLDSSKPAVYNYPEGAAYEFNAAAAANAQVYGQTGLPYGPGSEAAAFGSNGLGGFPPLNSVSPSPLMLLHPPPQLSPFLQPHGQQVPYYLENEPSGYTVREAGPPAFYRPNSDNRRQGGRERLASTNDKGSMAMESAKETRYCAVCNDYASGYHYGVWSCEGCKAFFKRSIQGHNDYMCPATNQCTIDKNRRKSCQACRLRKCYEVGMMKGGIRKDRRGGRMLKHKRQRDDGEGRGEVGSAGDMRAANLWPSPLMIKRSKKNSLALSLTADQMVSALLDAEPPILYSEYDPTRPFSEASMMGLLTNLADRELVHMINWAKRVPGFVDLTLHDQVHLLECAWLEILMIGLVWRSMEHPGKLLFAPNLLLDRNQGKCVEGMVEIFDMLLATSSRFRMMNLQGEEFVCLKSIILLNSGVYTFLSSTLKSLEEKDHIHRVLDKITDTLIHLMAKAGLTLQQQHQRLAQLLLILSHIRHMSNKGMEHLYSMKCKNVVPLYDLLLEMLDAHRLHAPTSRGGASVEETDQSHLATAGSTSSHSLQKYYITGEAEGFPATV

Estrogen receptor beta [2] = target: T2, Estrogen receptor beta (Homo sapiens, UniProt Q92731); test: Binding affinity to human ERbeta LBD expressed in Escherichia coli BL21(DE3) after 2 hrs by fluorescence tracer coumestrol based competitive fluorometric binding assay relative to 17beta-estradiol
T2 sequence (Q92731 whole entry, the tested form may be a part): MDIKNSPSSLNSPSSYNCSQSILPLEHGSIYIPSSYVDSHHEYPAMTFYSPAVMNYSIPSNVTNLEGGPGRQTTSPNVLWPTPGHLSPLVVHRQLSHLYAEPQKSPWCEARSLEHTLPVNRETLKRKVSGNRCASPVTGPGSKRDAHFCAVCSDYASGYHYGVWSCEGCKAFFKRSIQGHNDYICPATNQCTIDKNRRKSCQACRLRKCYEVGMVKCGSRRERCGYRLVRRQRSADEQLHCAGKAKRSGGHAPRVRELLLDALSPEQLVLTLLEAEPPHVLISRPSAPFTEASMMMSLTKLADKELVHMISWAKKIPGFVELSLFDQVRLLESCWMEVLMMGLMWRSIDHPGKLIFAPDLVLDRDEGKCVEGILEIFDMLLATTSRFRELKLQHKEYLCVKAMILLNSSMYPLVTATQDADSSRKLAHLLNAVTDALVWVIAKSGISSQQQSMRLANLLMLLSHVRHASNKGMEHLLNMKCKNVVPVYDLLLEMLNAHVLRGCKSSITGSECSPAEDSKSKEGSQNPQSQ

Homo sapiens = species on record: Homo sapiens; test: Ratio of relative binding affinity for human ERalpha LBD to relative binding affinity to human ERbeta LBD
Estrogen receptor [3] = target: T3, Estrogen receptor (Homo sapiens, UniProt P03372); test: Antagonist activity at ERalpha (unknown origin) expressed in HEK293T cells assessed as inhibition of 17beta-estradiol stimulated transcriptional activity after 24 hrs by dual luciferase reporter gene assay; format: cell-based
T3 sequence (P03372 whole entry): T1 sequence (whole entry)

Estrogen receptor beta [4] = target: T2, Estrogen receptor beta; test: Antagonist activity at ERbeta (unknown origin) expressed in HEK293T cells assessed as inhibition of 17beta-estradiol stimulated transcriptional activity after 24 hrs by dual luciferase reporter gene assay relative to 17beta-estradiol; format: cell-based
Summary of the method: (§1)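 ERβ expression vector (100 ng) plus 300 ng 3×ERE-luciferase reporter, calcium phosphate transfection into HEK293T cells plated in phenol red-free DMEM with 10% FBS. Next day, treated in triplicate with increasing doses (up to 10–5 M). For antagonist mode, 10 nM estradiol was co-added. Luciferase read 24 h later.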

Estrogen receptor beta [5] = target: T2, Estrogen receptor beta; test: Antagonist activity at ERbeta (unknown origin) expressed in HEK293T cells assessed as inhibition of 17beta-estradiol stimulated transcriptional activity after 24 hrs by dual luciferase reporter gene assay; format: cell-based
Summary of the method: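 HEK293T cells kept in DMEM with 10% FBS, plated in phenol red-free DMEM/10% FBS. Calcium phosphate co-transfection with 300 ng 3×ERE-luciferase reporter and 100 ng ERβ expression vector. Next day, cells stimulated with 10 nM estradiol plus increasing compound doses (up to 10–5 M), in triplicate. Luciferase read after 24 h.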

MCF7 [6] = test: Antiproliferative activity against human MCF7 cells after 72 hrs by MTT assay; format: functional, cell-based; details: MCF7, 72 h
Summary of the method: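 MCF-7 (ATCC), kept in DMEM with 10% FBS, were treated in triplicate for 72 h. IC50 is the average of at least three independent experiments ± SD.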

Estrogen receptor [7] = target: T3, Estrogen receptor; test: Agonist activity at ERalpha (unknown origin) expressed in HEK293T cells assessed as transcriptional activity after 24 hrs by dual luciferase reporter gene assay; format: cell-based
Estrogen receptor beta [8] = target: T2, Estrogen receptor beta; test: Agonist activity at ERbeta (unknown origin) expressed in HEK293T cells assessed as transcriptional activity after 24 hrs by dual luciferase reporter gene assay relative to 17beta-estradiol; format: cell-based; summary of the method: as §1
Estrogen receptor beta [9] = target: T2, Estrogen receptor beta; test: Agonist activity at ERbeta (unknown origin) expressed in HEK293T cells assessed as transcriptional activity after 24 hrs by dual luciferase reporter gene assay; format: cell-based; summary of the method: as §1
MCF7 [10] = test: Antiproliferative activity against human MCF7 cells at 50 uM after 5 days in presence of 10 nM 17beta-estradiol by MTT assay; format: functional, cell-based
Summary of the method: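 MCF-7 cells were given 50 μM compound with or without 10 nM E2 and cultured 5 days. Viability was expressed relative to untreated cells set at 100%. Mean of three separate experiments ± range.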

Compound | RBA [1] | RBA (Estrogen receptor beta [2]) | Ratio (Homo sapiens) | IC50 (Estrogen receptor [3]) | Efficacy (Estrogen receptor beta [4]) | IC50 (Estrogen receptor beta [5]) | IC50 (MCF7 [6]) | EC50 (Estrogen receptor [7]) | Efficacy (Estrogen receptor beta [8]) | EC50 (Estrogen receptor beta [9]) | Activity (MCF7 [10])
Oc1ccc(-c2c[se]cc2-c2ccc(O)cc2)cc1 | 0.32% | 2.01% |  |  |  |  |  |  |  |  | 
Cc1cc(O)ccc1-c1c[se]cc1-c1ccc(OCCN2CCCC2)cc1C | 1.65% | 0.46% | 3.6 | 179 nM | 66.7% | 43 nM | 16600 nM |  |  |  | 
Oc1ccc(-c2ccc(-c3ccc(OCCN4CCCC4)cc3Cl)[se]2)c(Cl)c1 | 4.59% | 23.6% | 0.19 | 415 nM | 49.4% | 299 nM | 7810 nM |  |  |  | 
Cc1cc(-c2c[se]cc2-c2ccc(OCCN3CCCCC3)c(C)c2)ccc1O | < 0.1% | < 0.1% |  |  | 30.3% | 415 nM | > 100000 nM | 721 nM |  |  | 
Cc1cc(O)ccc1-c1c[se]cc1-c1ccc(O)cc1C | 0.27% | 6.7% |  |  |  |  |  |  |  |  | 
Oc1ccc(-c2c[se]cc2-c2ccc(OCCN3CCCCC3)cc2)cc1 | 7.58% | 2.35% | 3.3 | 1590 nM | 22.8% | 451 nM | 8130 nM |  | 53.5% | 1150 nM | inactive
Oc1ccc(-c2ccc(-c3ccc(OCCN4CCCC4)cc3F)[se]2)c(F)c1 | 0.76% | < 0.1% | > 10 |  | 92.1% | 1120 nM | > 100000 nM | 136 nM |  |  | 
Cc1cc(O)ccc1-c1c[se]cc1-c1ccc(OCCN2CCCCC2)cc1C | 0.56% | 10.2% | 0.05 | 237 nM | 43.4% | 1340 nM | 15800 nM | 158 nM |  |  | 
Oc1ccc(-c2ccc(-c3ccc(O)cc3)[se]2)cc1 | 0.61% | 2.87% |  |  |  |  |  |  |  |  | 
Cc1cc(-c2c[se]cc2-c2ccc(OCCN3CCCC3)c(C)c2)ccc1O | 2.03% | 5.92% | 0.34 | 836 nM | 34.1% | 5 nM | 12800 nM | 116 nM | 20.8% |  | 
Oc1ccc(-c2ccc(-c3ccc(OCCN4CCCC4)cc3)[se]2)cc1 | 12.4% | 1.02% | 12.2 | 1210 nM | 83.9% | 1270 nM | 5770 nM | 219 nM |  |  | inactive
Oc1ccc(-c2ccc(-c3ccc(O)cc3F)[se]2)c(F)c1 | 5.9% | 24.3% |  |  |  |  |  |  |  |  | 
Oc1ccc(-c2ccc(-c3ccc(OCCN4CCCCC4)cc3F)[se]2)c(F)c1 | 6.89% | 0.63% | 10.9 |  | 75.4% | 1940 nM | > 100000 nM | 204 nM |  |  | 
Oc1ccc(-c2c[se]cc2-c2ccc(OCCN3CCCCC3)c(F)c2)cc1F | 4.82% | 15.3% | 0.32 | 69 nM | 45% | 540 nM | 15600 nM |  |  |  | 
Oc1ccc(-c2ccc(-c3ccc(OCCN4CCCCC4)cc3Cl)[se]2)c(Cl)c1 | < 0.1% | < 0.1% |  |  | 24.9% | 2960 nM | > 100000 nM | 911 nM |  |  | 
Cc1cc(O)ccc1-c1ccc(-c2ccc(O)cc2C)[se]1 | 5.6% | 11.1% |  |  |  |  |  |  |  |  | 
Oc1ccc(-c2c[se]cc2-c2ccc(OCCN3CCCC3)cc2)cc1 | 2.06% | 5.92% | 0.35 |  | 46.7% | 102 nM | > 100000 nM | 1000 nM |  |  | 
Oc1ccc(-c2c[se]cc2-c2ccc(OCCN3CCCCC3)cc2Cl)c(Cl)c1 | 5.38% | 18.4% | 0.29 | 413 nM | 37.7% | 331 nM | 14100 nM |  |  |  | 
Oc1ccc(-c2ccc(-c3ccc(O)cc3Cl)[se]2)c(Cl)c1 | 6.11% | 12.7% | 0.48 |  |  |  |  |  |  |  | 
Cc1cc(O)ccc1-c1ccc(-c2ccc(OCCN3CCCC3)cc2C)[se]1 | 1.96% | 0.58% | 3.37 | 874 nM | 4.6% | 146 nM | 53800 nM |  | 72.3% | 240 nM | 
Cc1cc(O)ccc1-c1ccc(-c2ccc(OCCN3CCCCC3)cc2C)[se]1 | < 0.1% | 0.62% | < 0.1 | 41 nM | 78.3% | 1240 nM | 25300 nM | 2370 nM |  |  | 
Oc1ccc(-c2c[se]cc2-c2ccc(OCCN3CCCC3)cc2Cl)c(Cl)c1 | < 0.1% | 23.3% | < 0.1 | 769 nM | 68.1% | 1160 nM | 10900 nM |  |  |  | 
Oc1ccc(-c2cc(-c3ccc(OCCN4CCCC4)cc3)c(-c3ccc(O)cc3)[se]2)cc1 | 3.14% | 16.7% | 0.18 | 974 nM | 49.2% | 475 nM | 4950 nM |  |  |  | inactive
Cc1cc(O)ccc1-c1cc(-c2ccc(OCCN3CCCC3)cc2)c(-c2ccc(O)cc2C)[se]1 | 13.8% | 3.4% | 4.06 | 13 nM | 170% | 16 nM | 7050 nM |  |  |  | 
Oc1ccc(-c2c[se]cc2-c2ccc(O)c(F)c2)cc1F | 0.58% | 1.56% |  |  |  |  |  |  |  |  | 
Cc1cc(-c2c[se]cc2-c2ccc(O)c(C)c2)ccc1O | 0.71% | 0.62% |  |  |  |  |  |  |  |  | 
Oc1ccc(-c2cc(-c3ccc(OCCN4CCCCC4)cc3)c(-c3ccc(O)cc3)[se]2)cc1 | 4.59% | < 0.1% | > 10 | 779 nM | 33.8% | 5390 nM | 7040 nM | 1830 nM |  |  | 
